The source made the active and inactive calls. The rule behind the calls is not given here.
Legend:
Pfeiffer [1] = assay: Induction of apoptosis in human Pfeiffer cells assessed as increase in cleaved caspase-3 level at 1 to 3 uM after 72 hrs by Western blotting analysis; type: functional, cell-based
Summary of the method: (§1)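 Pfeiffer cells treated 72 h. Lysates analysed by Western blot for apoptosis markers.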

[2] = Cell cycle arrest in human Pfeiffer cells assessed as accumulation at G1 phase at 1 uM after 72 hrs (reference value: 59%); type: functional, cell-based
Summary of the method: (§2)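 Pfeiffer cells (DLBCL carrying EZH2 A677G) exposed 72 h to 1, 2.5 or 5 µM, with untreated control. DNA content histograms are gated as M1 sub-G1, M2 G1, M3 S and M4 G2/M. Values are the percentage of cells in each gate.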

[3] = Cell cycle arrest in human Pfeiffer cells assessed as accumulation at S phase at 2.5 uM after 72 hrs (reference value: 21%); type: functional, cell-based; summary of the method: as §2
[4] = Cell cycle arrest in human Pfeiffer cells assessed as accumulation at S phase at 5 uM after 72 hrs (reference value: 21%); type: functional, cell-based; summary of the method: as §2
[5] = molecular target: Histone-lysine N-methyltransferase EZH2 (Homo sapiens) (UniProt Q15910); conditions: 1 to 3 uM
[6] = Cell cycle arrest in human Pfeiffer cells assessed as accumulation at G1 phase at 5 uM after 72 hrs (reference value: 59%); type: functional, cell-based; summary of the method: as §2
[7] = Cytotoxicity against human U87MG cells assessed as growth inhibition after 72 hrs by WST-1 assay; type: functional, U-87MG ATCC; conditions: U-87 MG
Summary of the method: (§3)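 Growth inhibition of tumour lines read by WST-1 viability assay. GI50 taken as the half-maximal growth-inhibitory concentration.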

[8] = Cytotoxicity against human Pfeiffer cells expressing EZH2 […] mutant assessed as growth inhibition after 72 hrs by WST-1 assay; type: functional; summary of the method: as §3
Daudi = assay: Cytotoxicity against human Daudi cells assessed as growth inhibition after 72 hrs by WST-1 assay; type: functional; summary of the method: as §3
[9] = Cytotoxicity against human U2932 cells assessed as growth inhibition after 72 hrs by WST-1 assay; type: functional; conditions: U2932, 72 h; summary of the method: as §3
[10] = molecular target: Histone-lysine N-methyltransferase EZH2 (Homo sapiens) (UniProt Q15910); conditions: 3 uM
[11] = Cell cycle arrest in human Pfeiffer cells assessed as accumulation at S phase at 1 uM after 72 hrs (reference value: 21%); type: functional, cell-based; summary of the method: as §2
[12] = Cell cycle arrest in human Pfeiffer cells assessed as accumulation at G1 phase at 2.5 uM after 72 hrs (reference value: 59%); type: functional, cell-based; summary of the method: as §2
EZH2/SUZ12/EED complex = EZH2/SUZ12/EED complex (Homo sapiens, UniProt O75530+Q15022+Q15910); assay: (§4) Inhibition of EZH2 histone methyltransferase activity in EZH2/SUZ12/EED protein complex (unknown origin) using histone H3 peptide/S-adenosylmethionine as substrate after 2 hrs by TR-FRET assay
[13] = molecular target: EZH2/SUZ12/EED complex (Homo sapiens) (UniProt Q15910+O75530+Q15022); assay: as §4
A549 = assay: Cytotoxicity against human A549 cells assessed as growth inhibition after 72 hrs by WST-1 assay; type: functional; conditions: A549, 72 h; summary of the method: as §3
[14] = Cell cycle arrest in human Pfeiffer cells assessed as accumulation at sub-G1 phase at 5 uM after 72 hrs (reference value: 9%); type: functional, cell-based; summary of the method: as §2
Pfeiffer [15] = assay: Induction of apoptosis in human Pfeiffer cells assessed as DNA content at 1 to 5 uM after 72 hrs by DAPI staining-based analysis; type: functional, cell-based; summary of the method: as §2
[16] = molecular target: Histone-lysine N-methyltransferase EZH2 (Homo sapiens) (UniProt Q15910); conditions: 3 uM; remark: listed apart in the source
PC-3 = assay: Cytotoxicity against human PC3 cells assessed as growth inhibition after 72 hrs by WST-1 assay; type: functional; conditions: PC-3, 72 h; summary of the method: as §3
[17] = Inhibition of EZH2 histone methyltransferase […] mutant in EZH2/SUZ12/EED/RbAp46/48 protein complex (unknown origin) using histone H3 peptide/S-adenosylmethionine as substrate after 2 hrs by Lineweaver-Burk plot analysis; set-up: species or system Homo sapiens
Summary of the method: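 EZH2 A677G mutant activity measured with inhibitor at 0, 0.625, 1.25 and 2.5 µM. Inhibition mode analysed by Lineweaver–Burk plot.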

[18] = Cell cycle arrest in human Pfeiffer cells assessed as accumulation at G2/M phase at 5 uM after 72 hrs (reference value: 10%); type: functional, cell-based; summary of the method: as §2
[19] = Cell cycle arrest in human Pfeiffer cells assessed as accumulation at sub-G1 phase at 1 uM after 72 hrs (reference value: 9%); type: functional, cell-based; summary of the method: as §2
Pfeiffer [20] = assay: Induction of apoptosis in human Pfeiffer cells assessed as increase in cleaved caspase-7 level at 1 to 3 uM after 72 hrs by Western blotting analysis; type: functional, cell-based; summary of the method: as §1
Pfeiffer [21] = assay: Induction of apoptosis in human Pfeiffer cells assessed as increase in cleaved PARP level at 1 to 3 uM after 72 hrs by Western blotting analysis; type: functional, cell-based; summary of the method: as §1
T98G = assay: Cytotoxicity against human T98G cells assessed as growth inhibition after 72 hrs by WST-1 assay; type: functional; summary of the method: as §3
[22] = Cell cycle arrest in human Pfeiffer cells assessed as accumulation at G2/M phase at 1 uM after 72 hrs (reference value: 10%); type: functional, cell-based; summary of the method: as §2
[23] = Cell cycle arrest in human Pfeiffer cells assessed as accumulation at sub-G1 phase at 2.5 uM after 72 hrs (reference value: 9%); type: functional, cell-based; summary of the method: as §2
[24] = Cell cycle arrest in human Pfeiffer cells assessed as accumulation at G2/M phase at 2.5 uM after 72 hrs (reference value: 10%); type: functional, cell-based; summary of the method: as §2
[25] = molecular target: EZH2/SUZ12/EED/RBBP7/RBBP4; assay: Competitive inhibition of EZH2 histone methyltransferase activity in EZH2/SUZ12/EED/RbAp46/48 (unknown origin) using histone H3 peptide/varying concentration of S-adenosylmethionine as substrate after 2 hrs by Lineweaver-Burk plot analysis; type: protein-complex assay, Homo sapiens
Summary of the method: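 PRC2 complex (EZH2, EED, SUZ12, RbAp46/48) as enzyme. Histone H3 peptide fixed at 150 nM, SAM varied. Inhibitor at 0, 0.625, 1.25 and 2.5 µM.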

EZH2/SUZ12/EED complex (Homo sapiens), sequence (O75530 2-441 partner limits assumed): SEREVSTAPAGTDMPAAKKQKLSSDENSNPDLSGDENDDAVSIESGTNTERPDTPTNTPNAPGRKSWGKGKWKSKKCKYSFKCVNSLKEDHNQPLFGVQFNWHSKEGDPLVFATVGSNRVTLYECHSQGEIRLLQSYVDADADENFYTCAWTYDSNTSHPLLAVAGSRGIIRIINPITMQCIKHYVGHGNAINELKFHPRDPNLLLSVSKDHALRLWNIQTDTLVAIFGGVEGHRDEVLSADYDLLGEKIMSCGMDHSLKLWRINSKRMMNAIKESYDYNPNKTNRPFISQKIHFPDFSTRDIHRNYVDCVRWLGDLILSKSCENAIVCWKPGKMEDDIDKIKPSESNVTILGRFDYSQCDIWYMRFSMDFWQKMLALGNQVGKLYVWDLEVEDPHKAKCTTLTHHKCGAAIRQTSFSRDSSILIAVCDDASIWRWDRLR
EZH2/SUZ12/EED complex (Homo sapiens), sequence (Q15022 whole entry partner): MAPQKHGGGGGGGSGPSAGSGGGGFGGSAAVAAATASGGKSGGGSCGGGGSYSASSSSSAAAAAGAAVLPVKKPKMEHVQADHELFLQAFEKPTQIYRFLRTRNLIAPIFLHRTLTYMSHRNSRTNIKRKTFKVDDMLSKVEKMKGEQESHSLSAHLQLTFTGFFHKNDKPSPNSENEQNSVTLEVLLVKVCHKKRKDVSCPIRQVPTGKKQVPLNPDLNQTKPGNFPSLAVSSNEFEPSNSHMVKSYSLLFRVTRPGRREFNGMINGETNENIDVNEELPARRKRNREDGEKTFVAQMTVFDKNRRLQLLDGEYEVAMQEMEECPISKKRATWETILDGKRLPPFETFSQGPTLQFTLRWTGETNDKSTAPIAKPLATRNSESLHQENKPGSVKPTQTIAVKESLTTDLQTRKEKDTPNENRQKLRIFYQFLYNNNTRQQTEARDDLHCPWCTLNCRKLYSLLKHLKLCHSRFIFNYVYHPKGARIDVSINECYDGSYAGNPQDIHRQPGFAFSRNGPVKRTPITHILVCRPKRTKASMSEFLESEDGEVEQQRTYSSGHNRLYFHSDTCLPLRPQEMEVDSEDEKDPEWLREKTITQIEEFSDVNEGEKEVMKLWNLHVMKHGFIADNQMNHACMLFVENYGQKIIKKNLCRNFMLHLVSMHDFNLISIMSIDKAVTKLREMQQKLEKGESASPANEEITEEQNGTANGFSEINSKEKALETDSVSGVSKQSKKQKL
EZH2/SUZ12/EED complex (Homo sapiens), sequence (Q15910 whole entry): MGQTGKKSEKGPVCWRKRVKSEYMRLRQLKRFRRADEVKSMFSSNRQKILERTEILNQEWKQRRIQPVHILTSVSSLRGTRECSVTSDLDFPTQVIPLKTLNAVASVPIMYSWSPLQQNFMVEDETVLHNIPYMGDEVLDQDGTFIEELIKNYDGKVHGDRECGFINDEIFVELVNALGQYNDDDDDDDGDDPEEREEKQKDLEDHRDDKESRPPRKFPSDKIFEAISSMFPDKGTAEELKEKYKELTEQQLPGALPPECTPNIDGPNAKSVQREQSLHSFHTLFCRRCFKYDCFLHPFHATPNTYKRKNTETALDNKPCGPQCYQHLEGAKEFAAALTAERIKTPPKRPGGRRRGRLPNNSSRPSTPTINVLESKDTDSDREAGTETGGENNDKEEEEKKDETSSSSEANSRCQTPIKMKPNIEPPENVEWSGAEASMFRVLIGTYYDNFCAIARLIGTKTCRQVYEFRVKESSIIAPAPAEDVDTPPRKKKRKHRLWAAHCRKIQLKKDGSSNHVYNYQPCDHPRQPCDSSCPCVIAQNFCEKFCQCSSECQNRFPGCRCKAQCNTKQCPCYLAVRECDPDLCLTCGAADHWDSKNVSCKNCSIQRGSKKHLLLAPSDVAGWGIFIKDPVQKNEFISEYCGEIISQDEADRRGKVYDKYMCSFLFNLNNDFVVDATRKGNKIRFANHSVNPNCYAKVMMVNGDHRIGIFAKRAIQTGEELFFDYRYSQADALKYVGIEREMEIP
Histone-lysine N-methyltransferase EZH2 (Homo sapiens), sequence (Q15910 whole entry, looked up): as the sequence (Q15910 whole entry) above
EZH2/SUZ12/EED complex, sequence (Q15910 whole entry): as above
EZH2/SUZ12/EED complex, sequence (O75530 whole entry): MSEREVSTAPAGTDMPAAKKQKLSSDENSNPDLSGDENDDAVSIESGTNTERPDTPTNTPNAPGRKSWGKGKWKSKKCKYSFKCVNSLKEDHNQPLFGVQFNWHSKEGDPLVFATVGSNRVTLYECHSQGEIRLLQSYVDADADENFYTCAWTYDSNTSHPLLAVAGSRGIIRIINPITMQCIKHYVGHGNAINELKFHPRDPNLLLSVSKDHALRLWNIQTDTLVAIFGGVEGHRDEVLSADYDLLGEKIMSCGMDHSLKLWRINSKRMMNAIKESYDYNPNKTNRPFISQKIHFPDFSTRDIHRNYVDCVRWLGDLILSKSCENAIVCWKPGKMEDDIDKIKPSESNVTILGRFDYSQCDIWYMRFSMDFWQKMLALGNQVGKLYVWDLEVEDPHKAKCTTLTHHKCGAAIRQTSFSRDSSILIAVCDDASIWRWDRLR
EZH2/SUZ12/EED complex, sequence (Q15022 whole entry): as the sequence (Q15022 whole entry partner) above

Cc1coc2c1C(=O)C(=O)c1c-2ccc2c1CC[C@@H](O)[C@]2(C)O
Activity (Pfeiffer [1]): Active | Activity [2]: 58% | Activity [3]: 24% | Activity [4]: 29% | inhibition [5]: Active | Activity [6]: 41% | GI50 [7]: 5.7 µM | GI50 [8]: 1.5 µM | GI50 (Daudi): 10.6 µM | GI50 [9]: 9.5 µM | inhibition [10]: 50% | Activity [11]: 20% | Activity [12]: 51% | IC50 (EZH2/SUZ12/EED complex): 0.55 µM | inhibition [13]: Dose-dependent effect | GI50 (A549): 4.2 µM | Activity [14]: 21% | Activity (Pfeiffer [15]): Active | inhibition [16]: 50% | GI50 (PC-3): 4 µM | Ki [17]: 0.176 µM | Activity [18]: 7% | Activity [19]: 11% | Activity (Pfeiffer [20]): Active | Activity (Pfeiffer [21]): Active | GI50 (T98G): 6 µM | Activity [22]: 11% | Activity [23]: 13% | Activity [24]: 11% | Ki [25]: 0.194 µM

COC(=O)[C@@]1(C)CCCc2c1ccc1c2C(=O)C(=O)c2c(C)coc2-1 [METHYL TANSHINONATE]
IC50 (EZH2/SUZ12/EED complex): 9.6 µM | inhibition [13]: Dose-dependent effect

CC[C@H](C)n1cc(C)c2c(C(=O)NCc3c(C)cc(C)[nH]c3=O)cc(-c3ccc(N4CCNCC4)nc3)cc21 [GSK2816126]
GI50 [7]: 28.5 µM | GI50 [8]: 0.18 µM | GI50 (Daudi): 11.2 µM | GI50 [9]: 6.7 µM | GI50 (A549): 18.7 µM | GI50 (PC-3): 9.4 µM | GI50 (T98G): 12.6 µM

Cc1coc2c1C(=O)C(=O)c1c-2ccc2c(C)cccc12 [TANSHINONE I]
IC50 (EZH2/SUZ12/EED complex): 8.9 µM | inhibition [13]: Dose-dependent effect

Cc1coc2c1C(=O)C(=O)c1c-2ccc2c1CC[C@H](O)[C@]2(C)O
IC50 (EZH2/SUZ12/EED complex): 0.52 µM | inhibition [13]: Dose-dependent effect

Cc1coc2c1C(=O)C(=O)c1c-2ccc2c1CCCC2(C)CO (configuration not stated) [TANSHINONE IIB]
IC50 (EZH2/SUZ12/EED complex): 4.8 µM | inhibition [13]: Dose-dependent effect

Cc1coc2c1C(=O)C(=O)c1c-2ccc2c1CCCC2(C)C [TANSHINONE IIA]
IC50 (EZH2/SUZ12/EED complex): 28.1 µM | inhibition [13]: Dose-dependent effect
